Measurements as given in ChEMBL document CHEMBL3616436, “Synthesis, cytotoxicity and antimicrobial activity of thiourea derivatives incorporating 3-(trifluoromethyl)phenyl moiety” (Eur J Med Chem, 2015).
Calls of active or inactive are those of the source. No cut-off for these calls is given here.

Columns and labels:
Escherichia coli [1] = experiment: Antimicrobial activity against Escherichia coli ATCC 25922 after 18 hrs by twofold serial microdilution method; assay type: functional, organism-based
[2] = Cytotoxicity against bovine MDBK cells assessed as cell viability after 48 to 96 hrs by MTT assay; assay type: cell-based, Bos taurus; conditions: cattle
Candida albicans [3] = experiment: Antimicrobial activity against Candida albicans ATCC 10231 after 24 hrs by twofold serial microdilution method; assay type: functional, organism-based
[4] = test system: Human immunodeficiency virus 1; experiment: Antiviral activity against HIV1 3B infected in human MT4 cells assessed as protection against virus-induced cytopathogenicity by MTT assay; assay type: functional, organism-based; conditions: Human immunodeficiency virus 1, 3B
[5] = test system: Mammalian orthoreovirus 1; experiment: Antiviral activity against Reovirus type-1 ATCC VR-214 infected in BHK cells assessed as protection against virus-induced cytopathogenicity after 3 to 4 days by MTT assay; assay type: functional, cell-based; conditions: Mammalian orthoreovirus 1, ATCC VR-214, BHK
Procedure, shortened: (§1)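 Cells seeded in 96-well plates (BHK 5x10^4, MDBK 3x10^4 cells/well), grown overnight to confluence, infected at m.o.i. 0.01 (BHK for Reo-1, MDBK for BVDV); serial compound dilutions in maintenance medium with 0.5% inactivated FBS added after 1 h; viability by MTT after 3–4 days at 37°C; EC50 for 50% protection by linear regression.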

Pseudomonas aeruginosa [6] = experiment: Antimicrobial activity against Pseudomonas aeruginosa ATCC 15442 after 18 hrs by twofold serial microdilution method; assay type: functional, organism-based
Yellow fever virus = experiment: Antiviral activity against Yellow fever virus 17D infected in BHK cells assessed as protection against virus-induced cytopathogenicity after 3 to 4 days by MTT assay; assay type: functional, cell-based
[7] = Cytotoxicity against BHK cells assessed as cell viability after 48 to 96 hrs by MTT assay; assay type: cell-based, Mesocricetus auratus; conditions: hamster
[8] = test system: Mycobacterium tuberculosis; experiment: Antimycobacterial activity against drug-sensitive Mycobacterium tuberculosis Spec. 192; assay type: functional
Procedure, shortened: (§2)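 Classical test-tube successive-dilution method in Youmans' modification of Proskauer and Beck liquid medium with 10% bovine serum. Inoculum came from 14-day cultures. DMSO stock was 10 mg/mL, diluted geometrically in medium. Tubes were incubated at 37 °C. Concentrations tested were 3.1, 6.2, 12.5, 25, 50 and 100 µg/ml. MIC is the minimum concentration inhibiting growth relative to compound-free tubes.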

[9] = test system: Vesicular stomatitis virus; experiment: Antiviral activity against Vesicular stomatitis virus ATCC VR 1540 infected in African green monkey Vero 76 cells assessed as reduction of virus-plaque formation after 2 days by crystal violet staining; assay type: functional, organism-based; conditions: ATCC VR 1540, Vero, 48 h
[10] = Antiviral activity against Bovine viral diarrhea virus 1-NADL ATCC VR-534 infected in MDBK cells assessed as protection against virus-induced cytopathogenicity after 3 to 4 days by MTT assay; assay type: functional, cell-based; conditions: Bovine viral diarrhea virus isolates and strains, ATCC VR-534, MDBK; procedure, shortened: as §1
Coxsackievirus B5 = experiment: Antiviral activity against Human coxsackievirus B5 ATCC VR-29 infected in African green monkey Vero 76 cells assessed as reduction of virus-plaque formation after 3 days by crystal violet staining; assay type: functional, organism-based; conditions: Enterovirus B, ATCC VR-29, Vero, 72 h
Procedure, shortened: (§3)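 Plaque reduction: Vero-76 at 2x10^5 cells/well grown to confluent monolayers, infected 2 h at 50–100 PFU/well; after removing unadsorbed virus, overlay of D-MEM, 1% inactivated FBS, 0.75% methylcellulose with or without serial compound dilutions; 3 days at 37°C, fixed and stained with crystal violet in 50% ethanol, plaques counted; EC50 by linear regression.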

Escherichia coli [11] = experiment: Antimicrobial activity against Escherichia coli ATCC 10538 after 18 hrs by twofold serial microdilution method; assay type: functional, organism-based
Candida albicans [12] = experiment: Antimicrobial activity against Candida albicans ATCC 90028 after 24 hrs by twofold serial microdilution method; assay type: functional, organism-based
[13] = test system: Mycobacterium tuberculosis; experiment: Antimycobacterial activity against Mycobacterium tuberculosis H37Rv ATCC 25618; assay type: functional; procedure, shortened: as §2
[14] = test system: Bordetella bronchiseptica; experiment: Antimicrobial activity against Bordetella bronchiseptica ATCC 4617 after 18 hrs by twofold serial microdilution method; assay type: functional, organism-based
Poliovirus 1 = experiment: Antiviral activity against Poliovirus type 1 ATCC VR-1562 infected in African green monkey Vero 76 cells assessed as reduction of virus-plaque formation after 2 days by crystal violet staining; assay type: functional, organism-based; conditions: Enterovirus C, ATCC VR-1562, Vero, 48 h
Pseudomonas aeruginosa [15] = experiment: Antimicrobial activity against Pseudomonas aeruginosa ATCC 27863 after 18 hrs by twofold serial microdilution method; assay type: functional, organism-based
[16] = Cytotoxicity against human MT4 cells; assay type: cell-based
Pseudomonas aeruginosa [17] = experiment: Antimicrobial activity against Pseudomonas aeruginosa NCTC 6749 after 18 hrs by twofold serial microdilution method; assay type: functional, organism-based
Escherichia coli [18] = experiment: Antimicrobial activity against Escherichia coli NCTC 8196 after 18 hrs by twofold serial microdilution method; assay type: functional, organism-based
Vaccinia virus = experiment: Antiviral activity against Human Vaccinia virus ATCC VR-1549 infected in African green monkey Vero 76 cells assessed as reduction of virus-plaque formation after 3 days by crystal violet staining; assay type: functional, organism-based; conditions: Orthopoxvirus vaccinia, ATCC VR-1549, Vero, 72 h
Human alphaherpesvirus 1 = experiment: Antiviral activity against Human herpesvirus 1 KOS ATCC VR-1493 infected in African green monkey Vero 76 cells assessed as reduction of virus-plaque formation after 3 days by crystal violet staining; assay type: functional, organism-based; conditions: Human alphaherpesvirus 1, KOS ATCC VR1493, Vero, 72 h; procedure, shortened: as §3
Candida parapsilosis = experiment: Antimicrobial activity against Candida parapsilosis ATCC 22019 after 24 hrs by twofold serial microdilution method; assay type: functional, organism-based
[19] = Cytotoxicity against African green monkey Vero 76 cells assessed as cell viability after 48 to 96 hrs by crystal violet staining; assay type: cell-based; conditions: chlorocebus sabaeus
CCRF-SB = experiment: Cytotoxicity against human CCRF-SB cells after 96 hrs by MTT assay; assay type: functional
Procedure, shortened: (§4)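 Leukaemia/lymphoma lines seeded at 1×10^5 cells/ml in RPMI-1640 with 10% FCS and penicillin/streptomycin; incubated with serial dilutions at 37°C, 5% CO2; viability by MTT after 96 h; value is concentration reducing proliferation by 50%, with untreated controls undergoing at least three rounds of multiplication.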

WIL2-NS = experiment: Cytotoxicity against human WIL2-NS cells after 96 hrs by MTT assay; assay type: functional; procedure, shortened: as §4
CCRF-CEM = experiment: Cytotoxicity against human CCRF-CEM cells after 96 hrs by MTT assay; assay type: functional; procedure, shortened: as §4

| Compound | Activity (Escherichia coli [1]) | CC50 [2] [µM] | Activity (Candida albicans [3]) | EC50 [4] [µM] | EC50 [5] [µM] | Activity (Pseudomonas aeruginosa [6]) | EC50 (Yellow fever virus) [µM] | CC50 [7] [µM] | MIC [8] [µg/mL] | EC50 [9] [µM] | EC50 [10] [µM] | EC50 (Coxsackievirus B5) [µM] | Activity (Escherichia coli [11]) | Activity (Candida albicans [12]) | MIC [13] [µg/mL] | Activity [14] | EC50 (Poliovirus 1) [µM] | Activity (Pseudomonas aeruginosa [15]) | CC50 [16] [µM] | Activity (Pseudomonas aeruginosa [17]) | further results |
| --- | --- | --- | --- | --- | --- | --- | --- | --- | --- | --- | --- | --- | --- | --- | --- | --- | --- | --- | --- | --- | --- |
| Cc1ccc(NC(=S)Nc2cccc(C(F)(F)F)c2)cc1Cl | inactive | 10 | inactive | > 20 | > 10 | inactive | > 10 | 10 | > 100 | > 20 | > 10 | > 20 | inactive | inactive | > 100 | inactive | > 20 | inactive | 20 | inactive | Activity (Escherichia coli [18]): inactive; EC50 (Vaccinia virus): > 20 µM; EC50 (Human alphaherpesvirus 1): > 20 µM; Activity (Candida parapsilosis): inactive; CC50 [19]: 20 µM |
| CCOC(=O)c1ccc(NC(=S)Nc2cccc(C(F)(F)F)c2)cc1 | inactive | 64 | inactive | > 23 | > 50 | inactive | > 50 | 50 | > 100 | > 71 | > 64 | > 71 | inactive | inactive | > 100 | inactive | > 71 | inactive | 23 | inactive | Activity (Escherichia coli [18]): inactive; EC50 (Vaccinia virus): > 71 µM; EC50 (Human alphaherpesvirus 1): > 71 µM; Activity (Candida parapsilosis): inactive; CC50 [19]: 71 µM |
| COc1cccc2c1C(=O)c1c(O)c3c(c(O)c1C2=O)C[C@@](O)(C(=O)CO)C[C@@H]3O[C@H]1C[C@H](N)[C@H](O)[C@H](C)O1 [DOXORUBICIN] | – | – | – | – | – | – | – | – | – | – | – | – | – | – | – | – | – | – | – | – | CC50 (CCRF-SB): 0.03 µM; CC50 (WIL2-NS): 0.02 µM; CC50 (CCRF-CEM): 0.02 µM |
